Assay outcomes: PubChem BioAssay, several laboratories
TDP2 inh = TDP2 (human) inhibition, absorbance primary screen | recombinant TDP2, T5PNP hydrolysis, p-nitrophenol absorbance 415 nm | O95551 | AID 720702 | actives 0.34% (n = 370,000) | inhibition, % at 12.8 µM;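 active = inhibition above the mean of all tested compounds plus 3 SD, set per campaign, cut at about 25% in these data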
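Test system: Human TDP2 enzyme | Reagent: 5 mM T5PNP | Compound dosing: 12.8 µM single point, 1% DMSO | Incubation: Enzyme reaction with compound for 2 h at 37 °C | Technique: p-Nitrophenol epi absorbance | Read-out: % inhibition relative to enzyme-containing and enzyme-free wells | Benchmarks: High control without enzyme, low control DMSO plus TDP2 | Replicates: Singlicate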
Apaf-1 inh = human Apaf-1 inhibition; AID 489030; O14727; actives 0.71% (n = 330,000); reconstituted apoptosome caspase-3 activity, DEVD-Rh110 fluorescence; inhibition, % at 20 µM; active = inhibition of at least 40% at 20 µM
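System: reconstituted apoptosome with Apaf-1, cytochrome c, caspase-9, procaspase-3, dATP; Signal: Rh110 fluorescence intensity; Schedule: 30 min compound preincubation, 50 min activation, room temperature; Reagent: cytochrome c trigger plus (Z-DEVD)2-Rh110 caspase-3 substrate.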
TCR CD3 inh = human TCR-CD3 binding inhibition | TAMRA-labeled TCR probe fluorescence, biochemical | inhibition, % at 9.4 µM | actives 0.37% (n = 360,000); in the data active = inhibition above about 19%;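 also: recombinant mutant TCR 2C K166C tagged with TAMRA read by polarization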
SIAE primary = inhibitors of human sialic acid acetylesterase SIAE | AID 1053197 | inhibition, % at 9.66 µM | actives 0.69% (n = 370,000) | SIAE FP-Rh probe binding, fluorescence polarization;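 active = inhibition above a cutoff: mean of compounds within the control limits plus 3 SD of those, cut at about 17% in these data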
Target sequence (Q9HAT2 whole entry, looked up): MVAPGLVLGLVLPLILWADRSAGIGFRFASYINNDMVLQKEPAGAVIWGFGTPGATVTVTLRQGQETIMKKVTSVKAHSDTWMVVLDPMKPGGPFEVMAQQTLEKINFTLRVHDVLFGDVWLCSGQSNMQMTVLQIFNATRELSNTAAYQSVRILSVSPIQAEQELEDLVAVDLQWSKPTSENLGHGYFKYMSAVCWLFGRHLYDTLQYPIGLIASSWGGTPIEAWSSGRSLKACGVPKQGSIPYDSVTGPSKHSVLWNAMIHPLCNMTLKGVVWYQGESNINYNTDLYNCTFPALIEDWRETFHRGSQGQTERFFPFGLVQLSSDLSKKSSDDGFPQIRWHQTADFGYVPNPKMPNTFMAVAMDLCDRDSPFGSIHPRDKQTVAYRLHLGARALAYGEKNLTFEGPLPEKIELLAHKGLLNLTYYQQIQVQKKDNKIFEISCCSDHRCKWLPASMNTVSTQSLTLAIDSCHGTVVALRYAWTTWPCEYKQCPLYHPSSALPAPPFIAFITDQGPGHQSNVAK
GSTO1 counter = GSTO1 inhibition, counter-screen for RBBP9 inhibitors; recombinant GSTO1, activity-based probe fluorescence polarization; inhibition, % at 5.96 µM; actives 1.1% (n = 300,000); AID 1974;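 active = inhibition above the campaign mean inhibition plus 3 SD, cut at about 35% in these data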
PAD4 FP inh = PAD4 (human) enzyme inhibition | recombinant PAD4, RCA probe fluorescence polarization | inhibition, % at 6.36 µM | actives 0.41% (n = 330,000) | AID 485272;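 active = percent inhibition above a cutoff equal to the mean of all tested compounds plus 3 SD, cut at about 15% in these data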
SIAE inh conf = human SIAE inhibition, confirmation; shares compounds with SIAE primary; SIAE FP-Rh activity-based probe, fluorescence polarization; inhibition, % at 9.66 µM; actives 13% (n = 2,300);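 active = mean inhibition of the replicates above the hit cutoff set in the primary screen, cut at about 17% in these data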;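 also: inhibitors lower polarization as more probe stays unbound to SIAE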
Each line names hits and unclear results; the compound was inactive in the other large screens (follow-up assays come after a bar, where shown). An excerpt weighted towards active compounds, which were near 2.4% of everything screened.

Cc1cccc(C(=O)NCC(c2ccco2)N2CCc3ccccc32)c1 (stereo not given)	SIAE primary 22 | SIAE inh conf inactive
Cc1c(C(=O)Nc2ccc3c(c2)CCC3)cccc1[N+](=O)[O-]	SIAE primary 18 | SIAE inh conf inactive
Oc1ccc(Nc2nc(-c3cccs3)cs2)cc1	SIAE primary 20 | SIAE inh conf inactive
Cc1c(C(=O)N/N=C/c2ccc(-c3ccccc3[N+](=O)[O-])o2)sc(N)c1C#N	SIAE primary 26 (no result: Apaf-1 inh) | SIAE inh conf inactive
Cc1cc(C)cc(SCc2noc(C(=O)NCCCN3CCOCC3)c2C(=O)NCCCN2CCOCC2)c1	none
CCOc1ccc(NC(=O)CCC(=O)Nc2cc(OC)c(NC(=O)c3ccco3)cc2OC)cc1	SIAE primary 19 | SIAE inh conf inactive
Cc1ccc(CNC(=O)[C@H]2O[C@@H](n3cnc4c(N)ncnc43)[C@H](O)[C@@H]2O)o1	SIAE primary 17 (no result: Apaf-1 inh, GSTO1 counter, PAD4 FP inh) | SIAE inh conf 20
Cc1cccn2c(=O)c3cc(C#N)c(=N)n(CCCN4CCOCC4)c3nc12	none
CCOC(=O)c1c(C)sc2c1N(C(=O)CN(CC)CC)c1ccccc1S2	SIAE primary 17 | SIAE inh conf inactive
CC(C)CNC(=O)C1Nc2ccccc2C2C=CCC12 (stereo not given)	SIAE primary 20 | SIAE inh conf inactive
CCOC(=O)C1=C(C)NC(C)=C(C(=O)OCC)C1C(=O)OCC(=O)c1ccc2c(c1)OCCO2	none
O=C1Nc2ccc(Br)cc2/C1=C/C(=O)c1ccc2c(c1)OCO2	SIAE primary 19 | SIAE inh conf inactive
Cc1c(N/N=C(\C#N)C(=O)c2ccc(Cl)cc2)c(=O)n(-c2ccccc2)n1C	SIAE primary 18 (no result: Apaf-1 inh) | SIAE inh conf inactive
CCOc1ccc(CN2C(=O)c3ccccc3C2=O)cc1C(=O)N1CCC(C(N)=O)CC1	SIAE primary 22 | SIAE inh conf inactive
COc1ccc(S(=O)(=O)Oc2ccc3ccccc3c2)cc1	none
O=C(NC(Cc1ccccc1)C(=O)O)/C(=C/c1ccc(Cl)cc1)NC(=O)c1ccccc1 (stereo not given)	SIAE primary 17 | SIAE inh conf inactive
N=C(N)n1ncc2c1CCCC2=O	none (no result: Apaf-1 inh, GSTO1 counter, PAD4 FP inh)
COc1cc(-c2cc(NC=O)c3ncc(-c4ccc(F)cc4)n3c2)cc(OC)c1OC	none (no result: Apaf-1 inh, GSTO1 counter, PAD4 FP inh)
C/C(=N\NC(=S)Nc1cccc(C)c1)c1cc2ccccc2o1	SIAE primary 19 | SIAE inh conf inactive
CC(=O)c1ccc(N2CCN(c3ccccc3O)CC2)c([N+](=O)[O-])c1	SIAE primary 31 | SIAE inh conf inactive
CC(OC(=O)CCc1nc2ccccc2c(=O)[nH]1)C(=O)Nc1ccc2c(c1)OCO2 (stereo not given)	none
Cc1[nH]n(C(N)=S)c(=O)c1C(c1ccccc1)C(C#N)C#N (stereo not given)	none
CCC(C(=O)NCCCc1ccccc1)c1ccccc1 (stereo not given)	none
Cc1sc2ncnc(NCc3cccnc3)c2c1C	none
CC(=O)Nc1ccc(S(=O)(=O)NCCc2cc3ccc(C)c(C)c3[nH]c2=O)cc1	none
Cn1c2ccccc2c2cc(/C=N/NC(=O)c3ccc(N)cc3)ccc21	SIAE primary 24 | SIAE inh conf inactive
O=C1CCCCN1CC(=O)N1CCCC(Nc2ccc(F)cc2)C1 (stereo not given)	none
Cc1ccc(C(=O)NCC(c2ccco2)N2CCc3ccccc32)cc1 (stereo not given)	SIAE primary 21 | SIAE inh conf inactive
Cc1cc(Cl)ccc1OCC(=O)OC(C)C(=O)NC(N)=O (stereo not given)	none
CCCCn1c(SCC(=O)N2CCCCC2C)nc2cc(S(N)(=O)=O)ccc21 (stereo not given)	none
COc1ccc(CCN2C(=O)CC(C(N)=O)SC2=Nc2ccc(F)cc2)cc1OC (stereo not given)	SIAE primary 20 | SIAE inh conf inactive
C(=N\Nc1nc2ccccc2[nH]1)/c1cccc2nccnc12	none
CCOc1ccc(/C=C2/SC(=O)NC2=S)cc1	SIAE primary active | SIAE inh conf inactive
Cc1ccc(S(=O)(=O)NCC(=O)N2CCCC2C(=O)O)cc1 (stereo not given)	none
O=C(CCNC(=O)C1CCN(S(=O)(=O)c2ccc(F)cc2)CC1)NCc1ccc(F)cc1	none
COc1ccc(/C=N/NC(=O)c2ccc(O)cc2)cc1CN1CCCc2ccccc21	SIAE primary 26 | SIAE inh conf inactive
CCCCOCCCNc1ncnc2c1[nH]c1ccccc12	SIAE primary 18 | SIAE inh conf inactive
O=C(O)c1ccc(C=NN=Cc2ccco2)cc1	none (no result: Apaf-1 inh, GSTO1 counter, PAD4 FP inh)
COC(=O)c1cn(C(=O)c2ccc(C)cc2C)c2ccccc12	none
CN(C)C(=S)N=Nc1[nH]c2ccccc2c1O	SIAE primary 21 | SIAE inh conf inactive
Cc1ccc(/C=N/Nc2ccnc3cc(Cl)ccc23)c(C)c1	SIAE primary 44 | SIAE inh conf 59
Cc1onc(-c2c(F)cccc2Cl)c1C(=O)NC(=S)NC1CCSC1=O (stereo not given)	none
CCCn1cnnc1CNC(=O)[C@H]1O[C@@H](n2ccc(N)nc2=O)[C@H](O)[C@@H]1O	none (no result: Apaf-1 inh, GSTO1 counter, PAD4 FP inh)
CCOc1ccc(OCCOC(=O)CN(C)S(=O)(=O)c2ccc(NC(C)=O)cc2)cc1	SIAE primary 20 | SIAE inh conf inactive
CCC(=O)NC1=C(Nc2ccc(N)cc2)C(=O)c2ccccc2C1=O	none
CCOc1ccc(C(N)=O)cc1OC	none
Cc1[nH]c2ccccc2c1/C=N/Nc1nc(Nc2ccccc2)nc(N2CCOCC2)n1	SIAE primary 32 | SIAE inh conf inactive
COc1ccc(N(CC(=O)NC2CCCC2)C(=O)Cn2nnc(-c3ccc(C)o3)n2)cc1	SIAE primary 18 (no result: GSTO1 counter, PAD4 FP inh) | SIAE inh conf inactive
COC(=O)C(N)Cc1ccc(O)cc1 (stereo not given)	none
O=C(CNC(=O)c1ccc(Cl)cc1)NNC(=O)c1ccc(Br)cc1	none (no result: GSTO1 counter)
CN(C)CCCN(C(=O)c1ccc(S(=O)(=O)N(C)Cc2ccccc2)cc1)c1nc2cc3c(cc2s1)OCO3	SIAE primary 22 | SIAE inh conf inactive
O=C(CSc1ccc(-c2cccnc2)nn1)N1CCCCCC1	SIAE primary 27 | SIAE inh conf inactive
O=C(Nc1ccc(N2CCOCC2)cc1)Nc1ccc2nc(-c3ccco3)c(-c3ccco3)nc2c1	none
COC(=O)[C@]12C[C@H](CC(=O)NCc3cccc4ccccc34)C(=O)N(Cc3ccc(Cl)cc3Cl)C1=C[C@H](COCc1ccccc1)O[C@@H]2C	none (no result: Apaf-1 inh, TCR CD3 inh, GSTO1 counter, PAD4 FP inh)
COc1ccc(C(=O)Nc2c(O)ccc3ccccc23)cc1OC	none
O=C(NNS(=O)(=O)c1ccc(F)cc1)c1sccc1-n1cccc1	none
Cn1ncc(Br)c1N1C(=O)CCC1=O	SIAE primary 20 | SIAE inh conf inactive
